Active and inactive are the calls of the source. No cut-off for these calls is given here.
Key:
Format in all cases: functional
[1] = tested on: Radical scavenging activity; test: Antioxidant activity assessed as DPPH radical scavenging activity at 100 ug after 30 mins by ELISA
Outline: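 Ethanolic DPPH (200 µl) mixed with 10 µl compound solution (100 µg) in 96-well plate, 37 °C for 30 min; decrease in absorbance read at 490 nm on ELISA reader. Ascorbic acid (10 µg) standard.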

MCF7 = test: Anticancer activity against human MCF7 cells assessed as cell viability at 10 ug after 3 hrs by trypan blue dye exclusion assay
Outline: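 MCF-7 cells grown in peritoneal cavity of albino mice (25–30 g) after i.p. injection of 1 × 10^6 cells/ml; aspirated day 15, washed three times in HBSS, adjusted to 1 × 10^6 cells/ml. 0.1 ml cells plus 0.1 ml compound (10 µg), 37 °C, 5% CO2, 3 h. Trypan blue (0.4%, 1:1) exclusion, haemocytometer count; % cytotoxicity versus untreated control, triplicate.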

[2] = tested on: Radical scavenging activity; test: Antioxidant activity assessed as DPPH radical scavenging activity after 30 mins by ELISA
Outline: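 DPPH discolouration in 96-well plate: 200 µl ethanolic DPPH plus 10 µl compound solution; 37 °C, 30 min; absorbance at 490 nm on ELISA reader. IC50 (concentration inhibiting 50% of free radicals) from serial dilutions below 100 µg. Ascorbic acid (10 µg) standard.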

IC50 [2] [µg]	SMILES	Activity [1]	Activity (MCF7) [%]
	CC1=C(C(=O)Nc2ccccc2Cl)C(c2ccco2)NC(=S)N1 (centres undefined)	inactive	76
	COc1cc(C2NC(=O)NC(C)=C2C(=O)Nc2ccccc2Cl)ccc1O (centres undefined)	inactive	52
58	CNC(=O)C1=C(C)NC(=S)NC1c1cccc([N+](=O)[O-])c1 (centres undefined)		39
	CC1=C(C(=O)Nc2ccccc2Cl)C(c2cccc([N+](=O)[O-])c2)NC(=S)N1 (centres undefined)	inactive	13
	CC1=C(C(=O)Nc2ccccc2Cl)C(c2ccccc2)NC(=S)N1 (centres undefined)	inactive	25
	CC1=C(C(=O)Nc2ccccc2Cl)C(c2ccc(Br)cc2)NC(=O)N1 (centres undefined)	inactive	7
	CNC(=O)C1=C(C)NC(=O)NC1c1ccccc1 (centres undefined)	inactive	27
	CC1=C(C(=O)Nc2ccccc2Cl)C(c2ccco2)NC(=O)N1 (centres undefined)	inactive	69
	COc1ccc(C2NC(=O)NC(C)=C2C(=O)Nc2ccccc2Cl)cc1 (centres undefined)	inactive	51
	CNC(=O)C1=C(C)NC(=S)NC1c1ccco1 (centres undefined)	inactive	57
	CC1=C(C(=O)Nc2ccccc2Cl)C(c2ccccc2)NC(=N)N1C#N (centres undefined)	inactive	35
63	CNC(=O)C1=C(C)NC(=O)NC1c1cccc([N+](=O)[O-])c1 (centres undefined)		23
	COc1cc(C2NC(=S)NC(C)=C2C(=O)Nc2ccccc2Cl)ccc1O (centres undefined)	inactive	45
	CNC(=O)C1=C(C)NC(=O)NC1c1ccc(O)c(OC)c1 (centres undefined)	inactive	49
	COc1ccc(C2NC(=S)NC(C)=C2C(=O)Nc2ccccc2Cl)cc1 (centres undefined)	inactive	47
	CC1=C(C(=O)Nc2ccccc2Cl)C(c2ccccc2O)NC(=S)N1 (centres undefined)	inactive	49

IC50 [2] [µg]	SMILES	Activity [1]	Activity (MCF7) [%]
	CNC(=O)C1=C(C)NC(=S)NC1c1ccccc1O (centres undefined)	inactive	45
	CC1=C(C(=O)Nc2ccccc2Cl)C(c2ccncc2)NC(=S)N1 (centres undefined)	inactive	72
	CNC(=O)C1=C(C)NC(=S)NC1c1ccccc1 (centres undefined)	inactive	35
	CNC(=O)C1=C(C)NC(=S)NC1c1ccc(O)c(OC)c1 (centres undefined)	inactive	41
	CC1=C(C(=O)Nc2ccccc2Cl)C(C(=O)/C=C/c2ccccc2)NC(=S)N1 (centres undefined)	inactive	71
	CNC(=O)C1=C(C)NC(=S)NC1c1ccc(OC)cc1 (centres undefined)	inactive	48
	CC1=C(C(=O)Nc2ccccc2Cl)C(c2ccc(Br)cc2)NC(=S)N1 (centres undefined)	inactive	18
	CC1=C(C(=O)Nc2ccccc2Cl)C(c2cccc([N+](=O)[O-])c2)NC(=O)N1 (centres undefined)	inactive	29
	CC1=C(C(=O)Nc2ccccc2Cl)C(c2ccccc2)NC(=O)N1 (centres undefined)	inactive	30
	CC1=C(C(=O)Nc2ccccc2Cl)C(c2ccccc2O)NC(=O)N1 (centres undefined)	inactive	58
	CNC(=O)C1=C(C)NC(=O)NC1c1ccco1 (centres undefined)	inactive	61
	CNC(=O)C1=C(C)NC(=O)NC1c1ccncc1 (centres undefined)	inactive	64
	CNC(=O)C1=C(C)NC(=O)NC1c1ccc(OC)cc1 (centres undefined)	inactive	41
	CC1=C(C(=O)Nc2ccccc2Cl)C(C(=O)/C=C/c2ccccc2)NC(=O)N1 (centres undefined)	inactive	79
	CC1=C(C(=O)Nc2ccccc2Cl)C(c2ccncc2)NC(=O)N1 (centres undefined)	inactive	59
	CNC(=O)C1=C(C)NC(=O)NC1C(=O)/C=C/c1ccccc1 (centres undefined)	inactive	47

From ChEMBL document CHEMBL1154086, “Novel Biginelli dihydropyrimidines with potential anticancer activity: a parallel synthesis and CoMSIA study” (Eur J Med Chem, 2009)
